From ChEMBL document CHEMBL1143122, “Novel analogs of D-e-MAPP and B13. Part 1: synthesis and evaluation as potential anticancer agents” (Bioorg Med Chem, 2008)

Experiments:
LOX IMVI = assay: Antiproliferative activity against human LOXIMVI cells after 48 hrs; format: functional
In short: (§1)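 NCI 60-cell screen. Cells were grown in RPMI 1640 with 5% FBS and 2 mM L-glutamine, then plated at 5,000–40,000 cells/well according to doubling time and preincubated for 24 h at 37 °C in 5% CO2. Compounds were dissolved in DMSO at 400× the top final concentration and tested at five 10-fold dilutions from 10−4 to 10−8 M for 48 h. Growth was read spectrophotometrically; GI50 is 50% net protein reduction.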

Malme-3M = assay: Antiproliferative activity against human MALME3M cells after 48 hrs; format: functional; in short: as §1
M14 = assay: Antiproliferative activity against human M14 cells after 48 hrs; format: functional; details: M14, 48 h; in short: as §1
SK-MEL-2 = assay: Antiproliferative activity against human SKMEL2 cells after 48 hrs; format: functional; details: SK-MEL-2, 48 h; in short: as §1
SK-MEL-28 = assay: Antiproliferative activity against human SKMEL28 cells after 48 hrs; format: functional; details: SK-MEL-28, 48 h; in short: as §1
UACC-257 = assay: Antiproliferative activity against human UACC257 cells after 48 hrs; format: functional; details: UACC-257, 48 h
In short: (§2)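 NCI 60-cell-line screen. Lines grown in RPMI 1640 with 5% fetal bovine serum and 2 mM L-glutamine, plated at 5,000–40,000 cells/well according to doubling time, left 24 h at 37 °C in 5% CO2. Drug stocks in DMSO at 400-fold the top final concentration. Five 10-fold dilutions, 10−4 to 10−8 M, incubated 48 h. Growth read spectrophotometrically as net protein; GI50 taken as 50% reduction.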

UACC-62 = assay: Antiproliferative activity against human UACC62 cells after 48 hrs; format: functional; details: UACC-62, 48 h; in short: as §2
OVCAR-3 = assay: Antiproliferative activity against human OVCAR-3 cells after 48 hrs; format: functional; details: OVCAR-3, 48 h; in short: as §1
OVCAR-4 = assay: Antiproliferative activity against human OVCAR4 cells after 48 hrs; format: functional; details: OVCAR-4, 48 h; in short: as §1
OVCAR-5 = assay: Antiproliferative activity against human OVCAR5 cells after 48 hrs; format: functional; details: OVCAR-5, 48 h; in short: as §1
OVCAR-8 = assay: Antiproliferative activity against human OVCAR8 cells after 48 hrs; format: functional; details: OVCAR-8, 48 h; in short: as §1
A498 = assay: Antiproliferative activity against human A498 cells after 48 hrs; format: functional; details: A498, 48 h, read-out: Log TGI (converted); in short: as §1
ACHN = assay: Antiproliferative activity against human ACHN cells after 48 hrs; format: functional; in short: as §1
RXF 393 = assay: Antiproliferative activity against human RXF393 cells after 48 hrs; format: functional; details: RXF 393, 48 h; in short: as §1
MDA-MB-231 = assay: Antiproliferative activity against human MDA-MB-231 cells after 48 hrs; format: functional; details: MDA-MB-231, 48 h; in short: as §1
MDA-MB-435 = assay: Antiproliferative activity against human MDA-MB-435 cells after 48 hrs; format: functional; details: Homo sapiens, MDA-MB-435, 48 h; in short: as §1
HOP-92 = assay: Antiproliferative activity against human HOP92 cells after 48 hrs; format: functional; details: HOP-92, 48 h; in short: as §1
NCI-H522 = assay: Antiproliferative activity against human NCI-H522 cells after 48 hrs; format: functional; details: NCI-H522, 48 h; in short: as §1
HCT-116 = assay: Antiproliferative activity against human HCT116 cells after 48 hrs; format: functional; details: HCT-116, 48 h; in short: as §1
HCT-15 = assay: Antiproliferative activity against human HCT15 cells after 48 hrs; format: functional; in short: as §1
KM12 = assay: Antiproliferative activity against human KM12 cells after 48 hrs; format: functional; details: for CC50: read-out: Log LC50 (the source's name) (converted); in short: as §1
SF-539 = assay: Antiproliferative activity against human SF539 cells after 48 hrs; format: functional; details: SF-539, 48 h; in short: as §1
SNB-19 = assay: Antiproliferative activity against human SNB19 cells after 48 hrs; format: functional; details: SNB-19, 48 h; in short: as §1
MCF7 = assay: Antiproliferative activity against human MCF7 cells after 48 hrs; format: functional, cell-based; details: MCF7, 48 h
[1] = Antiproliferative activity against human HL60(TB) cells after 48 hrs; format: functional, HL-60(TB); details: HL-60, 48 h
In short: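 NCI 60-line panel screen: cells grown in RPMI 1640 with 5% fetal bovine serum and 2 mM L-glutamine, plated at 5,000–40,000 cells/well by doubling time, and preincubated 24 h at 37 °C in 5% CO2. Drugs were solubilised in DMSO at 400-fold the final maximum and tested at five 10-fold dilutions from 10−4 to 10−8 M for 48 h. Net protein was read spectrophotometrically, and the concentration giving 50% reduction was reported as log10 GI50.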

K562 = assay: Antiproliferative activity against human K562 cells after 48 hrs; format: functional; details: K562, 48 h; in short: as §1
MOLT-4 = assay: Antiproliferative activity against human MOLT4 cells after 48 hrs; format: functional; details: MOLT-4, 48 h; in short: as §1
RPMI-8226 = assay: Antiproliferative activity against human RPMI8226 cells after 48 hrs; format: functional; details: RPMI-8226, 48 h; in short: as §1
A549 = assay: Antiproliferative activity against human A549 cells after 48 hrs; format: functional; details: A549, 48 h; in short: as §1
[2] = read-out: Log LC50 (the source's name) (converted)

## CCCCCCCCCCCCCCN[C@@H](C)[C@H](O)c1ccccc1
LOX IMVI
  GI50: 1780 nM
  LC50: 5.89 µM
LOX IMVI; read-out: Log TGI (converted)
  TGI: 3.24 µM
Malme-3M
  GI50: 2040 nM
  LC50: 6.46 µM
Malme-3M; read-out: Log TGI (converted)
  TGI: 3.63 µM
M14
  GI50: 1950 nM
  LC50: 6.31 µM
M14; read-out: Log TGI (converted)
  TGI: 3.55 µM
SK-MEL-2
  GI50: 1780 nM
SK-MEL-2; read-out: Log TGI (converted)
  TGI: 3.72 µM
SK-MEL-28
  GI50: 1910 nM
  LC50: 6.31 µM
SK-MEL-28; read-out: Log TGI (converted)
  TGI: 3.47 µM
UACC-257
  GI50: 1860 nM
UACC-257; [2]
  CC50: 6.76 µM
UACC-257; read-out: Log TGI (converted)
  TGI: 3.55 µM
UACC-62
  GI50: 1820 nM
  LC50: 6.31 µM
UACC-62; read-out: Log TGI (converted)
  TGI: 3.39 µM
OVCAR-3
  GI50: 1660 nM
OVCAR-3; read-out: Log TGI (converted)
  TGI: 3.16 µM
OVCAR-4
  GI50: 2000 nM
  LC50: 3.72 µM
OVCAR-4; read-out: Log TGI (converted)
  TGI: 6.92 µM
OVCAR-5
  GI50: 1700 nM
OVCAR-5; [2]
  CC50: 5.75 µM
OVCAR-5; read-out: Log TGI (converted)
  TGI: 3.16 µM
OVCAR-8
  GI50: 1910 nM
OVCAR-8; read-out: Log TGI (converted)
  TGI: 4.07 µM
A498
  TGI: 10 µM
ACHN
  GI50: 1780 nM
ACHN; [2]
  CC50: 6.03 µM
ACHN; read-out: Log TGI (converted)
  TGI: 3.31 µM
RXF 393
  GI50: 1660 nM
RXF 393; [2]
  CC50: 6.03 µM
RXF 393; read-out: Log TGI (converted)
  TGI: 3.16 µM
MDA-MB-231
  GI50: 1910 nM
  LC50 (50% lethal concentration): 6.46 µM
MDA-MB-231; read-out: Log TGI (converted)
  TGI: 3.55 µM
MDA-MB-435
  GI50: 1780 nM
  LC50: 5.75 µM
MDA-MB-435; read-out: Log TGI (converted)
  TGI: 3.24 µM
HOP-92
  GI50: 1510 nM
HOP-92; read-out: Log TGI (converted)
  TGI: 3.09 µM
NCI-H522
  GI50: 2040 nM
NCI-H522; [2]
  CC50: 7.41 µM
NCI-H522; read-out: Log TGI (converted)
  TGI: 3.89 µM
HCT-116
  GI50: 1860 nM
  LC50: 6.46 µM
HCT-116; read-out: Log TGI (converted)
  TGI: 3.47 µM
HCT-15
  LC50: 6.31 µM
HCT-15; Homo sapiens, HCT-15, 48 h
  GI50: 1910 nM
  LC50: 5.89 µM
KM12; Homo sapiens, KM12, 48 h
  GI50: 1860 nM
  CC50: 6.31 µM
KM12
  CC50: 5.62 µM
SF-539
  GI50: 1780 nM
SF-539; read-out: Log TGI (converted)
  TGI: 3.39 µM
SNB-19
  GI50: 1700 nM
SNB-19; [2]
  CC50: 5.89 µM
SNB-19; read-out: Log TGI (converted)
  TGI: 3.16 µM
MCF7
  GI50: 1820 nM
  LC50: 6.31 µM
MCF7; read-out: Log TGI (converted)
  TGI: 3.39 µM
[1]
  GI50: 2000 nM
  LC50: 8.13 µM
[1]; read-out: Log TGI (converted)
  TGI: 3.98 µM
K562
  GI50: 1660 nM
  LC50: 7.41 µM
K562; read-out: Log TGI (converted)
  TGI: 3.55 µM
MOLT-4
  GI50: 2290 nM
MOLT-4; read-out: Log TGI (converted)
  TGI: 4.68 µM
RPMI-8226
  GI50: 2000 nM
RPMI-8226; read-out: Log TGI (converted)
  TGI: 4.37 µM
A549
  GI50: 1910 nM
A549; [2]
  CC50: 7.08 µM
A549; read-out: Log TGI (converted)
  TGI: 3.63 µM
